Assay results reported in publication PMC3144551 (Science signaling, 2011).
Entries after “also recorded” stand apart in the source; their conditions may differ.

Legend:
MrgprA3 = assay: Calcium imaging of MrgprA3-expressing CHO cells; type: cell-based, mouse; details: chloroquine 100 µM; n = 155 cells
How it was run: (§1)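 Each receptor was transfected individually into CHO cells. Cells were loaded with fura-2 acetoxymethyl ester for 45 min at 37°C, washed, and imaged at 340- and 380-nm excitation to detect intracellular free Ca2+. There were at least three independent experiments, with at least 100 cells analysed each time.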

[1] = tested on: WT DRG neurons electroporated with siRNA; assay: Calcium imaging of WT DRG neurons electroporated with siRNA; type: cell-based, mouse; details: CQ 1 mM
MrgprC11 [2] = target: T1, MrgprC11 (Mus musculus, UniProt Q8CIP3); assay: Calcium imaging of MrgprC11-expressing CHO cells; type: cell-based; details: for activation of MrgprC11 (calcium response): MrgprC11-expressing CHO cells, concentration not given
T1 sequence (Q8CIP3 1-322): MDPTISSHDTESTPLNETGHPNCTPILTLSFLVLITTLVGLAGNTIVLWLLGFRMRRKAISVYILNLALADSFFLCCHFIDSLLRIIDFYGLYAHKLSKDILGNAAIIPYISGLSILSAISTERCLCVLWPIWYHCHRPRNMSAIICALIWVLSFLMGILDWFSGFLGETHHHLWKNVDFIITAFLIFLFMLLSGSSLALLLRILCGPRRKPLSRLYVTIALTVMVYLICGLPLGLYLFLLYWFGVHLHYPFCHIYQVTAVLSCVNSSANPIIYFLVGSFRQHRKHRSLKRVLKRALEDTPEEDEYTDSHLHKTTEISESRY

human MrgprX3 = assay: Calcium imaging of MrgprX3-expressing CHO cells; type: cell-based; details: Ca^2+ imaging, fig. S4
How it was run: as §1

human subjects = details: ref [5], cited from earlier work
human MrgprX2 = assay: Calcium imaging of MrgprX2-expressing CHO cells; type: cell-based; details: Ca^2+ imaging, fig. S4
How it was run: as §1

human MrgprX1 = assay: Calcium imaging of MrgprX1-expressing CHO cells; type: cell-based; details: Ca^2+ imaging, fig. S4
How it was run: as §1

human MrgprX4 = assay: Calcium imaging of MrgprX4-expressing CHO cells; type: cell-based; details: Ca^2+ imaging, fig. S4
How it was run: as §1

MrgprC11 [3] = target: T1, MrgprC11; details: ref [8], [11]; cited from earlier work
mice [4] = details: cited from earlier work
MrgprC11 [5] = target: T1, MrgprC11; assay: Calcium imaging of Mrgpr-clusterΔ^−/− DRG neurons electroporated with MrgprC11; type: cell-based; details: MrgprC11-expressing Mrgpr-clusterΔ^−/− neurons, n = 66; BAM(8–22) 2 µM
DRG neurons = assay: Whole-cell current-clamp recording of cultured DRG neurons; type: cell-based, mouse; details: n = 6; perfused with 1 mM SLIGRL or BAM(8–22) for 20 s, pH 7.38, room temperature (~25°C)
mouse hindpaws = assay: Thermal hyperalgesia, paw withdrawal latency to radiant heat; type: in vivo; details: trypsin 100 ng, 10 µl, intraplantar; WT n = 7, Mrgpr-clusterΔ^−/− n = 8, PAR2^−/− n = 10
mice [6] = assay: Scratching behavior after injection into the nape of the neck; type: in vivo, mouse; details: trypsin 200 µg, 50 µl, PAR2^−/− n = 6 vs WT n = 6
How it was run: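 Male mice aged 2 to 3 months (20 to 30 g) were backcrossed to C57BL/6 for at least 10 generations and scored blind to genotype. A scratching bout was continuous hindpaw scratching directed at the injection site. Bouts were counted in 5-min intervals over a 30-min observation period after injection.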

CCN(CC)CCCC(C)Nc1ccnc2cc(Cl)ccc12 (stereo not shown) [chloroquine]
calcium response, MrgprA3-expressing CHO cells (MrgprA3): could be activated by chloroquine; also recorded: responded | chloroquine sensitivity ([1]; WT DRG neurons + MrgprA3 siRNA): abolished the chloroquine response | chloroquine sensitivity ([1]; WT DRG neurons + MrgprA3 siRNA, listed as CQ): completely abolished CQ sensitivity | chloroquine sensitivity ([1]; WT DRG neurons + MrgprC11 siRNA, n = 7 CQ-sensitive neurons): still sensitive

LRGILS-NH2
activation of MrgprC11 (calcium response) (MrgprC11 [2]): None of these derivatives induced significant calcium responses in cells

SLIGKV
calcium response, MrgprX3-expressing CHO cells (human MrgprX3): insensitive to the peptide | itch in human subjects (human subjects; intracutaneous injection, low millimolar range): provokes itch in human subjects | calcium response, MrgprX2-expressing CHO cells (human MrgprX2): exhibited a response | calcium response, MrgprX1-expressing CHO cells (human MrgprX1): insensitive to the peptide | calcium response, MrgprX4-expressing CHO cells (human MrgprX4): insensitive to the peptide

SLIGRL [SLIGRL without amidation (−NH2)]
activation of MrgprC11 (calcium response) (MrgprC11 [2]): None of these derivatives induced significant calcium responses in cells

bovine adrenal medulla peptide [BAM(8–22)]
agonism at MrgprC11 (MrgprC11 [3]): specific agonist for MrgprC11 | calcium response, MrgprC11-expressing CHO cells (MrgprC11 [2]; BAM(8–22) 2 µM, n = 150 cells): responded | evoked scratching in Mrgpr-clusterΔ^−/− mice (mice [4]; Mrgpr-clusterΔ^−/− mice, ref [8]): reduced | Mrgpr-dependent scratching response (mice [4]; ref [8]): induces an Mrgpr-dependent scratching response | increase in [Ca^2+]i (MrgprC11 [5]): showed increased [Ca^2+]i | action potentials evoked in SLIGRL-sensitive WT DRG neurons (DRG neurons): All of them also generated action potentials

trypsin
trypsin-induced thermal hyperalgesia (paw withdrawal latency) (mouse hindpaws): comparable among wild-type, Mrgpr knockout, and PAR2 knockout mice; also recorded: comparable among the three groups | scratching response to trypsin in mice (mice [4]; injection into nape of neck, ref [4]): induces a scratching response | scratching behavior in mice (mice [4]; intradermal injection, ref [3], [4]): elicit scratching behavior in mice | itch in humans (human subjects; skin application, [6]): induces itch in humans | trypsin-induced scratching in PAR2^−/− mice (mice [6]): significantly stronger in PAR2^−/− mice; also recorded: scratched significantly more than did wild-type controls
